Laboratory results reported in ChEMBL document CHEMBL1146498, “Excisanin H, a novel cytotoxic 14,20-epoxy-ent-kaurene diterpenoid, and three new ent-kaurene diterpenoids from Rabdosia excisa” (J Nat Prod, 2004).
In brackets after ≈: the same amount, converted by molar mass.

Test system: P388
Experiment: Cytotoxicity against mouse P388 cells
Assay type: functional, cell-based
Outline: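 In vitro assay on P388 murine leukemia cells; cytotoxic activity expressed as IC50, reported in μg/mL.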

Row | Structure (SMILES) | IC50
1 | C=C1C(=O)[C@@]23[C@H](O)C[C@@H]4C(C)(C)CCC[C@@]4(CO)[C@@H]2C[C@H](O)[C@@H]1[C@H]3O [EXCISANIN I] | 0.87 µg/mL (≈ 2.48 µM)
2 | C=C1C(=O)[C@]23[C@H](O)[C@H]1CC[C@H]2[C@@]12CO[C@@]3(O)C[C@@H]1C(C)(C)CC[C@@H]2O [MEGATHYRIN A] | 0.77 µg/mL (≈ 2.21 µM)
3 | C=C1C(=O)[C@@]23[C@H](O)C[C@@H]4[C@@](C)(CO)CCC[C@@]4(CO)[C@@H]2CC[C@@H]1[C@H]3O [EXCISANIN J] | 0.92 µg/mL (≈ 2.63 µM)
4 | C=C1C(=O)[C@@]23[C@H](O)C[C@@H]4[C@@](C)(CO)CC[C@H](O)[C@@]4(C)[C@@H]2CC[C@@H]1[C@H]3O | 0.92 µg/mL (≈ 2.63 µM)
5 | C=C1C(=O)[C@@]23[C@H](O)C[C@@H]4C(C)(C)CC[C@H](O)[C@@]4(CO)[C@@H]2CC[C@@H]1[C@H]3O [KAMEBAKAURIN] | 0.82 µg/mL (≈ 2.34 µM)
6 | C=C1C(=O)[C@@]23[C@H](O)C[C@@H]4C(C)(C)CC[C@H](O)[C@@]4(C)[C@@H]2C[C@H](OC(C)=O)[C@@H]1[C@H]3O [EXCISANIN B] | 0.63 µg/mL (≈ 1.61 µM)
7 | C=C1C(=O)[C@@]23[C@H](O)C[C@@H]4C(C)(C)CC[C@H](O)[C@@]4(COC(C)=O)[C@@H]2CC[C@@H]1[C@H]3O [HENRYIN] | 0.58 µg/mL (≈ 1.48 µM)
8 | C=C1C(=O)[C@@]23[C@H](O)C[C@@H]4C(C)(C)CC[C@H](O)[C@@]4(C)[C@@H]2C[C@H](O)[C@@H]1[C@H]3O [EXCISANIN A] | 1.11 µg/mL (≈ 3.17 µM)
9 | C=C1C(=O)[C@@]23[C@H](O)C[C@@H]4[C@@](C)(CO)CCC[C@@]4(C)[C@@H]2C[C@H](O)[C@@H]1[C@H]3O [RABDOKUNMIN C] | 1.06 µg/mL (≈ 3.02 µM)
10 | C=C1C(=O)[C@@]23[C@H](O)C[C@@H]4C(C)(C)CC[C@H](O)[C@@]4(CO)[C@@H]2C[C@H](O)[C@@H]1[C@H]3O [RABDOSERRIN B] | 1.01 µg/mL (≈ 2.76 µM)
11 | C=C1C(=O)[C@]23[C@H](O)C[C@@H]4C(C)(C)CC[C@H](O)[C@]45CO[C@]2(O)[C@H]1CC[C@@H]53 [EXCISANIN H] | 0.96 µg/mL (≈ 2.76 µM)
12 | C=C1C(=O)[C@@]23[C@H](O)C[C@@H]4[C@@](C)(COC(C)=O)CC[C@H](O)[C@@]4(C)[C@@H]2CC[C@@H]1[C@H]3O | 0.72 µg/mL (≈ 1.83 µM)
13 | C=C1C(=O)[C@@]23[C@H](O)C[C@@H]4C(C)(C)CC[C@H](O)[C@@]4(C)[C@@H]2CC[C@@H]1[C@H]3O [KAMEBANIN] | 0.69 µg/mL (≈ 2.06 µM)
14 | C=C1C(=O)[C@@]23[C@@H](CC[C@@H]1[C@H]2O)[C@@]12C(=O)O[C@@H]3C[C@@H]1C(C)(C)CC[C@@H]2O | 0.77 µg/mL (≈ 2.22 µM)
